# MsrA act: activates bovine MsrA enzyme | hit rate 0.3% among 360,000 | activation, % at 10.6 µM | purified bovine MsrA, absorbance read-out; in the data active means activation above about 7.5%;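 further: 0% = vehicle and 100% = reference activator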
# HTR2A ag: mouse HTR2A agonism via beta-arrestin recruitment. P35363. hit rate 0.66% among 360,000. activation, % at 7.6 µM. CHO-K1 mHTR2A beta-arrestin complementation, luminescence; percent of 30 µM serotonin response;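 active means activation above a run cutoff, the mean activation of all tested compounds plus 3 SD, cut at about 14% in these data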;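 further: 0% = plate median of compound wells and 100% = 30 µM serotonin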
# Target sequence (P35363 whole entry, looked up): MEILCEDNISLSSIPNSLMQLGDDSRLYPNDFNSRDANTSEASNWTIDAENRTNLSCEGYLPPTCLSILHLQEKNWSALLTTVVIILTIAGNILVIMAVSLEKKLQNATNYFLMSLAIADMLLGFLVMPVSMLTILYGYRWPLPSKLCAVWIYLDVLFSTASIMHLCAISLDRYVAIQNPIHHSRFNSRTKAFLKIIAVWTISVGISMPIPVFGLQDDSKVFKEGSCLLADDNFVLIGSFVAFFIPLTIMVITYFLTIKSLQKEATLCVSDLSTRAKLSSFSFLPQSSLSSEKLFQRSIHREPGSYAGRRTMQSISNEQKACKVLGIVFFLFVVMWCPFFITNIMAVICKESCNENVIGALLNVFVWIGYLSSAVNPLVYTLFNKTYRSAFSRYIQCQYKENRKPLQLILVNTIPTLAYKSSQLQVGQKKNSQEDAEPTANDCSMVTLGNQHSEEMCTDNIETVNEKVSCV
# TbMetRS inhib: Trypanosoma brucei MetRS inhibition | purified T. brucei MetRS, ATP depletion, Kinase-Glo luminescence | inhibition, % at 11.9 µM | hit rate 0.4% among 360,000 | AID 624268;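 active means inhibition above a per-plate cutoff of the control wells' mean inhibition plus 3 SD, cut at about 5.5% in these data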;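 further: 0% = DMSO wells median and 100% = median of wells with control inhibitor compound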
#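 Measured by: Kinase-Glo luciferase luminescence reporting remaining unconsumed ATP. Material: purified T. brucei MetRS enzyme. Doses: 11.9 µM compound single dose, 0.9% DMSO. Medium: HEPES buffer containing pyrophosphatase, BSA, spermine, DTT. Times: 15 min preincubation, 2 h reaction, all 25 °C. Reagent: methionine, ATP and bulk E. coli tRNA.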
# MsrA inh: bovine MsrA inhibition; purified bovine MsrA, absorbance read-out; inhibition, % at 15.5 µM; hit rate 0.75% among 360,000; AID 651718; in the data active means inhibition above about 4.5%;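 further: 0% = vehicle wells with enzyme and 100% = reference inhibitor wells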
# AHR act: activators of human aryl hydrocarbon receptor | P35869 | AHR-responsive luciferase reporter cells, luminescence | activation, % at 5 µM | hit rate 2.5% among 320,000 | AID 2796; in the data active means activation above about 47%;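 further: 0% = vehicle wells and 100% = reference agonist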
# AI-2 QS mod: modulates the Vibrio harveyi AI-2 quorum sensing system; hit rate 0.4% among 300,000; AID 2094; activity change, % at 7.5 µM; Vibrio harveyi JMH597 AI-2 luminescence/OD600 ratio, 9 h; hits give low values; strain lacks LuxN and CqsS sensors; 0 = neutral-control median; in the data active means activity change below about -75%, passing the limit was not always enough; inconclusive means no clear call, values can overlap the other calls;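 further: luminescence divided by OD600 gain over 9 h not by final OD600 alone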
# AHR act confirm: human AHR activation, confirmation; shares compounds with AHR act; human cells, AHR-responsive luciferase reporter, luminescence; activation, % at 9 µM; hit rate 87% among 2,300; in the data active means activation above about 49%;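 further: HepG2 hepatoma cells carrying a DRE-driven firefly luciferase reporter; 0% = vehicle wells and 100% = reference agonist wells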
# PXR counter: activates human PXR in AHR activator counter-screen | shares compounds with AHR act | cell-based PXR reporter, luciferase luminescence | activation, % at 11.6 µM | hit rate 88% among 2,300 | AID 434939; in the data active means activation above about 11%;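 further: human hepatoma DPX-2 cells expressing full-length human PXR; 0% = DMSO and 100% = reference agonist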
# * hit, by the source's call; ? = inconclusive; / = not tested or not shown. The list is not random: actives were taken first. Their share in the collection is about 4.4%.
SMILES,MsrA act,HTR2A ag,TbMetRS inhib,MsrA inh,AHR act,AI-2 QS mod,AHR act confirm,PXR counter
O=C1CN(C(=O)CNCc2cccc(Cl)c2)c2ccccc2N1,-2,-3,0,-2,-3,39,/,/
CCOc1ccc(Nc2nc(-c3cccnc3)cs2)cc1,-3,-2,0,1,115*,18,181*,14*
Cc1ccccc1C(=O)Nc1ccc(Br)c(C)n1,-13,3,-2,1,88*,14,130*,52*
COc1ccc(C(=O)c2c3ccc(C(F)(F)F)cc3[n+]([O-])n2CCCC(N)=O)cc1,-12,10,-1,1,19,13,/,/
c1ccc(-n2nc3c(ccc4cnnc43)[nH]2)cc1,-13,5,-2,1,131*,18,149*,26*
Nc1ccn([C@@H]2O[C@H](C(=O)N[C@H](Cc3ccccc3)C(=O)N3CCN(CC(=O)N4CCCC4)CC3)[C@@H](O)[C@H]2O)c(=O)n1,/,/,/,2,/,/,/,/
Cc1cc(N2CCCCC2)nc(-c2ccc(Br)cc2)n1,-3,-3,-1,0,80*,11,109*,3
CCOC(=O)c1[nH]c2ccccc2c1NC(=O)CN1CCCCC1,-5,-5,-1,1,18,-2,/,/
COc1cc(OC)cc(C(=O)NC2=NCCS2)c1,-6,-3,-2,1,95*,-3,101*,20*
O=C(COC(=O)c1n[nH]c2ccccc12)NCCc1ccccc1,1,-3,0,0,98*,/,91*,19*
Nc1c2nc(-c3ccccc3Cl)[nH]c(=O)c2nc(=O)n1-c1ccccc1,-4,4,0,0,87*,6,95*,19*
Cc1oc(-c2ccc3ccccc3c2)nc1CN(C)C(C)c1ccncn1 (stereo not drawn),-4,-7,-1,1,115*,13,98*,43*
N/C(=N\OC(=O)c1ccc(Cl)cc1[N+](=O)[O-])c1ccccn1,-7,10,0,-1,146*,-54,53*,13*
O=C(Nc1ccccc1N1CCCC1)c1ccc([N+](=O)[O-])cc1Cl,0,3,0,1,91*,6,87*,212*
O=C(Nc1ccon1)c1cnc2sccn2c1=O,-4,3,0,4,139*,23,107*,/
COc1ccc(O)c(-c2cc(-c3ccccc3Cl)[nH]n2)c1,-3,-3,0,1,124*,4,273*,22*
O=C(Nc1cccc(C(F)(F)F)c1)c1csc([C@@H]2C[C@H](O)[C@@H](CO)O2)n1,-2,-4,0,2,/,/,/,/
CCOc1cc2nc(-c3ccc(OC)c(OC)c3)nc(NCCCN3CCOCC3)c2cc1OC,0,-4,0,3,101*,0,120*,17*
CCc1cccc(C)c1NC(=O)CN(C)C1=NS(=O)(=O)c2ccccc21,-5,2,0,1,1,/,/,/
CCOC1=C2CN(S(=O)(=O)c3ccc(C)cc3)[C@H](c3ccccc3)C[C@@H]2N(S(=O)(=O)c2ccc(C)cc2)[C@H](c2ccccc2)C1,-2,0,0,0,/,/,/,/
CCc1cccc(C)c1NC(=O)CCCSc1nc2ccccc2s1,-3,-2,-1,0,18,44,/,/
Cc1[nH]n(-c2ccccc2)c(=O)c1C(=O)c1ccc(Cl)cc1,-1,4,0,1,6,21,/,/
Cc1cc(C)c2nc(N3C(=O)C(O)=C(C(=O)c4ccco4)C3c3ccco3)sc2c1 (stereo not drawn),-4,12,0,0,6,57,/,/
C/C(=N\Nc1nc(C)cc(C)n1)c1ccc(N2CCOCC2)cc1,-3,-1,0,3,26,2,/,/
CC(/C=N\N1CCN(Cc2ccc(C)cc2)CC1)=C\c1ccccc1,-3,-5,0,1,-2,1,/,/
COC(=O)C1=C(C)N(C)C(=NCc2ccccc2C(F)(F)F)NC1c1ccc(Cl)cc1 (stereo not drawn),/,/,/,0,/,/,/,/

# From PubChem
